Columns and labels:
Format in all cases: functional, cell-based
[1] = test system: PC-3; assay: Cytotoxicity against human PC3 cells after 48 hrs by sulforhodamine B assay
Procedure, shortened: (§1)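 Cells (NCI source) in RPMI-1640 with 10% FBS and antibiotics, 37 °C, 5% CO2. Seeded at 5 × 10^4 cells/mL (K562, MCF-7), 7.5 × 10^4 (U251, PC-3, SKLU-1), or 10 × 10^4 (HCT-15). After 24 h, DMSO-dissolved compounds added for 48 h. Fixed with cold TCA, stained with 0.4% SRB, Tris-extracted, read at 515 nm. IC50 from linear regression of dose-response curves.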

[2] = test system: SK-LU-1; assay: Cytotoxicity against human SK-LU-1 cells after 48 hrs by sulforhodamine B assay; procedure, shortened: as §1
[3] = test system: MCF7; assay: Cytotoxicity against human MCF7 cells after 48 hrs by sulforhodamine B assay; procedure, shortened: as §1
[4] = test system: U-251; assay: Cytotoxicity against human U251 cells after 48 hrs by sulforhodamine B assay; conditions: U-251, 48 h; procedure, shortened: as §1
[5] = test system: K562; assay: Cytotoxicity against human K562 cells after 48 hrs by sulforhodamine B assay; procedure, shortened: as §1
[6] = test system: HCT-15; assay: Cytotoxicity against human HCT15 cells after 48 hrs by sulforhodamine B assay; conditions: HCT-15, 48 h; procedure, shortened: as §1

SMILES	Activity [1]	Activity [2]	Activity [3]	IC50 [4]	Activity [5]	IC50 [6]
C[C@H]1[C@@H](O)C[C@@H](O)[C@@H]2[C@]1(C)CC[C@H]1[C@@]2(C)CC[C@@]2(C)[C@@H]3CC(C)(C)CC[C@]3(C)CC[C@]12C	Not toxic	Not toxic	Not toxic	22.8 µM	Not toxic	–
C[C@H]1C(=O)C[C@@H](O)[C@@H]2[C@]1(C)CC[C@H]1[C@@]2(C)CC[C@@]2(C)[C@@H]3CC(C)(C)CC[C@]3(C)CC[C@]12C	Not toxic	Not toxic	Not toxic	–	Not toxic	–
C[C@H]1NC(=O)C[C@@H](O)[C@@H]2[C@]1(C)CC[C@H]1[C@@]2(C)CC[C@@]2(C)[C@@H]3CC(C)(C)CC[C@]3(C)CC[C@]12C	Not toxic	Not toxic	Not toxic	–	Not toxic	–
CC(=O)O[C@H]1CC[C@]2(C)[C@H]3CC[C@]4(C)C(=CC[C@@]5(C(=O)O)CCC(C)(C)C[C@H]54)[C@]3(C)CC[C@H]2C1(C)C [ACETYL ALEURITOLIC ACID]	Not toxic	Not toxic	Not toxic	8.4 µM	Not toxic	–
C[C@H]1OC(=O)C[C@@H](O)[C@@H]2[C@]1(C)CC[C@H]1[C@@]2(C)CC[C@@]2(C)[C@@H]3CC(C)(C)CC[C@]3(C)CC[C@]12C	Not toxic	Not toxic	Not toxic	–	Not toxic	–
CC(=O)O[C@H]1C[C@@H](O)[C@@H]2[C@](C)(CC[C@H]3[C@@]2(C)CC[C@@]2(C)[C@@H]4CC(C)(C)CC[C@]4(C)CC[C@]32C)[C@H]1C	Not toxic	Not toxic	Not toxic	–	Not toxic	–
CC1(C)CC[C@]2(C)CC[C@]3(C)[C@H]4CC[C@@]5(C)[C@@H](CC[C@H](O)[C@@H]5C(=O)O)[C@]4(C)CC[C@@]3(C)[C@@H]2C1	Not toxic	Not toxic	Not toxic	–	Not toxic	–
C[C@H]1C(=O)C=C[C@@H]2[C@]1(C)CC[C@H]1[C@@]2(C)CC[C@@]2(C)[C@@H]3CC(C)(C)CC[C@]3(C)CC[C@]12C	Not toxic	Not toxic	Not toxic	–	Not toxic	–
CC1(C)CC[C@]2(C)CC[C@]3(C)[C@H]4CC[C@@]5(C)[C@@H](C=CC(=O)[C@@]5(C)O)[C@]4(C)CC[C@@]3(C)[C@@H]2C1	Not toxic	Not toxic	Not toxic	–	Not toxic	41.8 µM
CC(=O)O[C@H]1C[C@@H](OC(C)=O)[C@@H]2[C@](C)(CC[C@H]3[C@@]2(C)CC[C@@]2(C)[C@@H]4CC(C)(C)CC[C@]4(C)CC[C@]32C)[C@H]1C	Not toxic	Not toxic	Not toxic	–	Not toxic	–
C=C[C@@H]1[C@@](C)([C@@H](C)C(=O)O)CC[C@H]2[C@@]1(C)CC[C@@]1(C)[C@@H]3CC(C)(C)CC[C@]3(C)CC[C@]21C	Not toxic	Not toxic	Not toxic	36.8 µM	Not toxic	–
C[C@H]1OC(=O)CC[C@@H]2[C@]1(C)CC[C@H]1[C@@]2(C)CC[C@@]2(C)[C@@H]3CC(C)(C)CC[C@]3(C)CC[C@]12C [FRIEDELIN-3,4-LACTONE]	Not toxic	Not toxic	Not toxic	17.1 µM	Not toxic	–
C[C@H]1C(=O)CC(=O)[C@@H]2[C@]1(C)CC[C@H]1[C@@]2(C)CC[C@@]2(C)[C@@H]3CC(C)(C)CC[C@]3(C)CC[C@]12C	Not toxic	Not toxic	Not toxic	–	Not toxic	–
C[C@H]1/C(=N/O)C[C@@H](O)[C@@H]2[C@]1(C)CC[C@H]1[C@@]2(C)CC[C@@]2(C)[C@@H]3CC(C)(C)CC[C@]3(C)CC[C@]12C	Not toxic	Not toxic	Not toxic	–	Not toxic	–
